Blank lines part the entries; values can stand above or below the molecule they belong to.
Columns and labels:
[1] = target: T1, Calpain-1 catalytic subunit (Sus scrofa, UniProt P35750); assay: The compound was evaluated for inhibition of Calpain 1 from porcine erythrocytes; format: cell-based
T1 sequence (P35750 whole entry): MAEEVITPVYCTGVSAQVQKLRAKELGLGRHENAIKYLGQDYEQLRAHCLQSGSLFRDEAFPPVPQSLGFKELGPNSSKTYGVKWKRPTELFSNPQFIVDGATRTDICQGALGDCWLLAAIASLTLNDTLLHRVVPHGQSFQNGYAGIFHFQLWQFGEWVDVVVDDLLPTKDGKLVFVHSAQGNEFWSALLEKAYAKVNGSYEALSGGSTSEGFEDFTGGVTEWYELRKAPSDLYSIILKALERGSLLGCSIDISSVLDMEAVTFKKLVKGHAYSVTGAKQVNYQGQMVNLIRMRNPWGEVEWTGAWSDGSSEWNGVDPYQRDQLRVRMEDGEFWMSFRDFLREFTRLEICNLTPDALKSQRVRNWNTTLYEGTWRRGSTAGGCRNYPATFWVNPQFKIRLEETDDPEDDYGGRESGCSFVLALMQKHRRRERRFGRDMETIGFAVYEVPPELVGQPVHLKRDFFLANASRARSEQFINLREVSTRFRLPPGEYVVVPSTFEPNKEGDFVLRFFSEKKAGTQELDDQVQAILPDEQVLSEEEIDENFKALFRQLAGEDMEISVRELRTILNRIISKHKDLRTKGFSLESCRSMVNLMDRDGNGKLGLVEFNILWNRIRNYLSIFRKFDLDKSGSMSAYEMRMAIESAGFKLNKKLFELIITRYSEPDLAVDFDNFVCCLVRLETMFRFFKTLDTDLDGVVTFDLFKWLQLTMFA
How it was run: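 Substrate was Suc-Leu-Tyr-AMC at two concentrations, inhibitor varied, and 5 mM CaCl2 started the reaction. Fluorescence increase (ex 370, em 440 nm) was read at ambient temperature. Ki came from Dixon plots of triplicate means.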

Cathepsin B = Cathepsin B (Homo sapiens, UniProt P07858); assay: The compound was evaluated for inhibition of cathepsin B from human liver
How it was run: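 Cathepsin B from human liver, assayed in 20 mM NaOAc pH 5.2, 0.5 mM DTT, 2% DMSO. Ki was obtained from Dixon plots (1/v versus inhibitor concentration, intersecting lines) using the average of triplicate assays.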

[2] = Selectivity ratio of Ki values for cathepsin B inhibition by those for calpain I inhibition

SMILES: CC(C)[C@H]1C[C@@]1(NC(=O)OCc1ccccc1)C(=O)N[C@@H](Cc1ccccc1)C(=O)C(=O)NCCc1ccccc1
Ki [1]: 11.1 µM
Ki (Cathepsin B): 5.05 µM
Selectivity ratio [2]: 0.5

SMILES: CC(C)[C@H]1C[C@]1(NC(=O)OCc1ccccc1)C(=O)N[C@@H](Cc1ccccc1)C(=O)C(=O)NCCc1ccccc1
Ki [1]: 6.15 µM
Ki (Cathepsin B): 1.26 µM
Selectivity ratio [2]: 0.2

SMILES: CC(C)[C@@H]1C[C@]1(NC(=O)OCc1ccccc1)C(=O)N[C@@H](Cc1ccccc1)C(=O)C(=O)NCCc1ccccc1
Ki [1]: 40 µM
Ki (Cathepsin B): 4.56 µM
Selectivity ratio [2]: 0.1

These reach a lower Ki [1]. Values come first.

Ki [1]: 0.07 µM
Ki (Cathepsin B): 0.3 µM
Selectivity ratio [2]: 4
SMILES: CC(C)C[C@H](NC(=O)OCc1ccccc1)C(=O)N[C@@H](Cc1ccccc1)C(=O)C(=O)NCCc1ccccc1

Ki [1]: 0.75 µM
Ki (Cathepsin B): 6.78 µM
Selectivity ratio [2]: 9
SMILES: CC(C)[C@@H]1C[C@@]1(NC(=O)OCc1ccccc1)C(=O)N[C@@H](Cc1ccccc1)C(=O)C(=O)NCCc1ccccc1
